What was measured:
[1] = target: Muscarinic acetylcholine receptor M3 (Cavia porcellus) (UniProt Q8VH26); assay: Agonist potency at muscarinic M3 receptor in guinea pig ileum; format: functional, tissue-based
Method in brief: (§1)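 Isolated guinea pig tissue contractions, measured against arecaidine propargyl ester control curves. Agonists: cumulative dose-response curve after a 30 min wash, responses as % of the control maximum. Antagonists: 60 min incubation, then a new agonist curve. Parallel time-control tissues were run. Values expressed as pD2 (-log ED50) with intrinsic activity, or as pKb (-log Kb).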

[2] = target: T1, Muscarinic acetylcholine receptor M2 (Homo sapiens) (UniProt P08172); assay: Antagonist affinity at muscarinic M2 receptor in guinea pig atrium; format: functional, tissue-based; details: Cavia porcellus; Cardiac atrium; target entry is the homologue from another species
T1 sequence (whole entry): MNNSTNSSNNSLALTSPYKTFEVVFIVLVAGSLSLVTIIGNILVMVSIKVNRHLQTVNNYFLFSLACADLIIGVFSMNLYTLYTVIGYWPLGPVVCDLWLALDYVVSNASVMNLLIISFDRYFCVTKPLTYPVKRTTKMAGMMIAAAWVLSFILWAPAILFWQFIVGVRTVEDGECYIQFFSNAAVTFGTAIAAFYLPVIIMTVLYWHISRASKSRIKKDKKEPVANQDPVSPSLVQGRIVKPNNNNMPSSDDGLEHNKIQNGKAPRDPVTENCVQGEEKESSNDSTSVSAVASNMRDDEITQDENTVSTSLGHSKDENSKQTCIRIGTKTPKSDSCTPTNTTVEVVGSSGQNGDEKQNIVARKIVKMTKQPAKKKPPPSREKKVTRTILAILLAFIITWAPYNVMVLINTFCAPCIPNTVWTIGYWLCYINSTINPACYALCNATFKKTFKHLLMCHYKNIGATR
Method in brief: (§2)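 Guinea pig left atria in PSS at 30 °C, paced by square-wave pulses (1 ms, 1 Hz, 5-10 V). Inotropic force recorded isometrically after 2 h equilibration, with cumulative dose-response curves to arecaidine propargyl ester as reference. Antagonists incubated 60 min after a 30 min wash, then the curve was repeated. Values given as pD2 with intrinsic activity, or as pKb.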

[3] = target: T2, Muscarinic acetylcholine receptor M4 (Homo sapiens) (UniProt P08173); assay: Antagonist affinity at muscarinic M4 receptor in guinea pig lung strips; format: functional; details: Cavia porcellus, target entry is the homologue from another species; method in brief: as §1
T2 sequence (whole entry): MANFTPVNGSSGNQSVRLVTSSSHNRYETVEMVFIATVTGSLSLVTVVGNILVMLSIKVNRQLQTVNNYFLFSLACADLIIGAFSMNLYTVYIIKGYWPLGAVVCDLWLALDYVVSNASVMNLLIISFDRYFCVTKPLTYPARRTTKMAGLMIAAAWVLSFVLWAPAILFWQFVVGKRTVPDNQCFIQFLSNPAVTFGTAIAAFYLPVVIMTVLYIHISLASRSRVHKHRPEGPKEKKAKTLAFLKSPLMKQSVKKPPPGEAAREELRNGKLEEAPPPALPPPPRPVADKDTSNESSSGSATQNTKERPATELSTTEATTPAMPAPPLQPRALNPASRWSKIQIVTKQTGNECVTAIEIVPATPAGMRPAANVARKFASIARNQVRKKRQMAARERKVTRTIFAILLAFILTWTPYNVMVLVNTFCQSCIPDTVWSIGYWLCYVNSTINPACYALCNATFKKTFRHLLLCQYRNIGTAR

[4] = target: Muscarinic acetylcholine receptor M3 (Cavia porcellus) (UniProt Q8VH26); assay: Antagonist affinity at muscarinic M3 receptor in guinea pig ileum; format: functional, tissue-based; method in brief: as §1
[5] = target: T3, Muscarinic acetylcholine receptor M1 (Homo sapiens) (UniProt P11229); assay: Antagonist affinity at muscarinic M1 receptor in rabbit vas deferens; format: functional, tissue-based; details: Oryctolagus cuniculus, target entry is the homologue from another species
T3 sequence (whole entry): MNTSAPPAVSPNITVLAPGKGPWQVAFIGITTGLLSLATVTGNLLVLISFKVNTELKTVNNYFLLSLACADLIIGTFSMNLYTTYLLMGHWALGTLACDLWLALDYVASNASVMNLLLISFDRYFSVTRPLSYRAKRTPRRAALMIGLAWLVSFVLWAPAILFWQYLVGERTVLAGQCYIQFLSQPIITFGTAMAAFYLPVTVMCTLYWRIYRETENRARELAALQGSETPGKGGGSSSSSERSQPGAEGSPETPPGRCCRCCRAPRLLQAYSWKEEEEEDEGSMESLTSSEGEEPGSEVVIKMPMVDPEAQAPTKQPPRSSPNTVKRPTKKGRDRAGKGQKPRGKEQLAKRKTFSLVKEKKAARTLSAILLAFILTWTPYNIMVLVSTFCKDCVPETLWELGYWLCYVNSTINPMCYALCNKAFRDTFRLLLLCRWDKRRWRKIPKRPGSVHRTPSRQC
Method in brief: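 Field-stimulated (0.1 ms, 2 Hz, 10-15 V), contractions recorded isometrically after 1 h equilibration. Cumulative dose-response curves against p-Cl-McN-A-343 reference. Antagonists incubated 60 min before the repeat curve. Reported as pD2 (-log ED50) with intrinsic activity, or as pKb.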

[6] = target: T1, Muscarinic acetylcholine receptor M2 (Homo sapiens); assay: Agonist potency at muscarinic M2 receptor in guinea pig atrium; format: functional, tissue-based; details: Cavia porcellus; Cardiac atrium; target entry is the homologue from another species; method in brief: as §2
[7] = target: T1, Muscarinic acetylcholine receptor M2 (Homo sapiens); assay: Efficacy of agonist at muscarinic M2 receptor in guinea pig atrium as ratio of Ka/ED50; format: functional, tissue-based; details: Cavia porcellus; Cardiac atrium; target entry is the homologue from another species
Method in brief: (§3)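 Functional affinity constants (Ka) obtained in the atrium and ileum preparations. Full agonists: Furchgott-Bursztyn method. Partial agonists: Waud method, comparing their concentration-response curves with arecaidine propargyl ester, with equieffective concentrations read graphically. Ka was then related to ED50.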

[8] = target: Muscarinic acetylcholine receptor M3 (Cavia porcellus) (UniProt Q8VH26); assay: Efficacy of agonist at muscarinic M3 receptor in guinea pig ileum as ratio of Ka/ED50; format: functional, tissue-based; method in brief: as §3
[9] = target: T4, Muscarinic acetylcholine receptor M5 (Homo sapiens, UniProt P08912); assay: Binding affinity to cloned human muscarinic M5 receptor expressed in CHO cells; format: cell-based
T4 sequence (P08912 whole entry): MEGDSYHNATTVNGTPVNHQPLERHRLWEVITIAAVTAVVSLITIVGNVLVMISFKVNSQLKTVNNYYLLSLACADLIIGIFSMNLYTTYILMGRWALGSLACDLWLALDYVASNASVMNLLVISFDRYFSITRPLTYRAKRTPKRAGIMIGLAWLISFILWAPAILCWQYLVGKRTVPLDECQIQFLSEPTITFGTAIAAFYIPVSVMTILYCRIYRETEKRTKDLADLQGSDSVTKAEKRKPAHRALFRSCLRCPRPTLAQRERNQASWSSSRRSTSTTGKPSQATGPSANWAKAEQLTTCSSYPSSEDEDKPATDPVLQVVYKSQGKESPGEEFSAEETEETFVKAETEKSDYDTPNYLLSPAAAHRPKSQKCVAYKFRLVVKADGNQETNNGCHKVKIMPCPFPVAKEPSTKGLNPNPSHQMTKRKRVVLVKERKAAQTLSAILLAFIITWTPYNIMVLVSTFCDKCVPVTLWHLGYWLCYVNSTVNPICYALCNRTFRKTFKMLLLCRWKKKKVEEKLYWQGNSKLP
Method in brief: (§4)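 Membranes from CHO cells stably expressing human hm2, hm4 or hm5 receptors, at 70, 50 and 25 µg/mL protein respectively. 0.2 nM [3H]NMS displaced by unlabelled ligand for 120 min at room temperature, in 25 mM sodium phosphate with 5 mM MgCl2, pH 7.4. Rapid filtration, then scintillation counting. Mean of at least three experiments.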

[10] = target: T5, Muscarinic acetylcholine receptor M4 (Homo sapiens, UniProt P08173); assay: Binding affinity to cloned human muscarinic M4 receptor expressed in CHO cells; format: cell-based; method in brief: as §4
T5 sequence (P08173 whole entry): T2 sequence (whole entry)

[11] = target: T6, Muscarinic acetylcholine receptor M1 (Homo sapiens, UniProt P11229); assay: Binding affinity to cloned human muscarinic M1 receptor expressed in CHO cells; format: cell-based
T6 sequence (P11229 whole entry): T3 sequence (whole entry)

[12] = target: T7, Muscarinic acetylcholine receptor M2 (Homo sapiens, UniProt P08172); assay: Binding affinity to cloned human muscarinic M2 receptor expressed in CHO cells; format: cell-based; method in brief: as §4
T7 sequence (P08172 whole entry): T1 sequence (whole entry)

[13] = target: Muscarinic acetylcholine receptor M3 (Homo sapiens, UniProt P20309); assay: Binding affinity to cloned human muscarinic M3 receptor expressed in CHO cells; format: cell-based
Chain of Muscarinic acetylcholine receptor M3 (P20309 whole entry): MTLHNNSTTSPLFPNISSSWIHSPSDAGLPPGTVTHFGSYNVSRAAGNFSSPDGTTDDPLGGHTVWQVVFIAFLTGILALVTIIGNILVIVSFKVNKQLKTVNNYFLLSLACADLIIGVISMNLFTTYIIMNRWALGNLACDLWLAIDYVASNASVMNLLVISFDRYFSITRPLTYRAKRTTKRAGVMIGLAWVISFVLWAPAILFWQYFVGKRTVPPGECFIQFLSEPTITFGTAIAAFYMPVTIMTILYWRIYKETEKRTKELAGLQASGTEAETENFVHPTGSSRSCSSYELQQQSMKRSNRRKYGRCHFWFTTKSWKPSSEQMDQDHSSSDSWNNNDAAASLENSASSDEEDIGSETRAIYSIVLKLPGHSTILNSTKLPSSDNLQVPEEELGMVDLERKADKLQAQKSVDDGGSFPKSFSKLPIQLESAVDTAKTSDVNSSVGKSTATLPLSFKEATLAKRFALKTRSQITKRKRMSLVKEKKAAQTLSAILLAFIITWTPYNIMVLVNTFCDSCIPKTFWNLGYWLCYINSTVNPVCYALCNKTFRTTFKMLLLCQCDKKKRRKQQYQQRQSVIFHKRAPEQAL

Chain of Muscarinic acetylcholine receptor M3 (Cavia porcellus) (Q8VH26 1-587): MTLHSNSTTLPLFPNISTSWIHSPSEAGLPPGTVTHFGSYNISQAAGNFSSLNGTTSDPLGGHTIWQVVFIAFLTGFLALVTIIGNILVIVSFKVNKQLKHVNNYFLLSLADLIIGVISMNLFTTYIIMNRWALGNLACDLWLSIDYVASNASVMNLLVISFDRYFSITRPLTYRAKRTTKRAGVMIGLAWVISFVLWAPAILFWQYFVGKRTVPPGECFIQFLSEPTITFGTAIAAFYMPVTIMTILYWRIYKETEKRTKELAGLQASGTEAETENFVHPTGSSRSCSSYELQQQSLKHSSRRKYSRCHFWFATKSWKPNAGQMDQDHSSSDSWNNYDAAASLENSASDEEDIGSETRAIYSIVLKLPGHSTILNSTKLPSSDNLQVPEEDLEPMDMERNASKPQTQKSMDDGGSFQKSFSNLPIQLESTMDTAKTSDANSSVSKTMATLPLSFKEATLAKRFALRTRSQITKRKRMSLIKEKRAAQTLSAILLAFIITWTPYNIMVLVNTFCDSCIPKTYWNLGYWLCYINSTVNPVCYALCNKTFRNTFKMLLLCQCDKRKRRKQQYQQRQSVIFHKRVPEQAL

Structure (SMILES)	Activity [1]	pKb [2]	pKb [3]	pKb [4]	pKb [5]	Activity [6]	-logKa [1]	pD2 [1]	Ratio [7]	-logKa [6]	pD2 [6]	Ratio [8]	Ki [9] [µM]	Ki [10] [µM]	Ki [11] [µM]	Ki [12] [µM]	Ki [13] [µM]	Log Ki ([10]; cho)	Log Ki ([11]; cho)	Log Ki ([13]; cho)
C[C@H]1O[C@@H]([C@@H]2CCC[N+]2(C)C)C[S@@+]1[O-] (stereo in doubt; (-)-6)	0	< 5	< 5	< 5	< 5	0	–	–	–	–	–	–	–	–	–	–	–	–	–	–
C[C@H]1O[C@@H]([C@@H]2CCC[N+]2(C)C)C[S@@+]1[O-] (stereo in doubt; (+)-7)	0	< 5	< 5	< 5	< 5	0	–	–	–	–	–	–	–	–	–	–	–	–	–	–
C[C@H]1O[C@@H](C[N+](C)(C)C)C[S+]1[O-] (single isomer, unassigned; (-))	–	–	–	–	–	–	5.38	6.95	28	5.22	6.66	37	–	–	–	–	–	–	–	–
C[C@@H]1O[C@H]([C@@H]2CCC[N+]2(C)C)C[S@@+]1[O-]	0.54	–	< 5	–	< 5	0.56	4.59	4.62	58	4.64	6.37	1	33.9	46.8	93.3	15.5	33.9	–	–	–
C[C@H]1O[C@@H]([C@@H]2CCCN2C)C[S@+]1[O-]	0	< 5	< 5	< 5	< 5	0	–	–	–	–	–	–	> 100	> 100	> 100	87.1	> 100	–	–	–
C[C@H]1O[C@@H]([C@H]2CCCN2C)C[S@+]1[O-]	–	–	–	–	–	–	–	–	–	–	–	–	> 100	> 100	> 100	> 100	> 100	–	–	–
C[C@H]1O[C@@H]([C@@H]2CCC[N+]2(C)C)C[S@@+]1[O-].[I-] (stereo in doubt; (+)-7)	–	–	–	–	–	–	–	–	–	–	–	–	57.5	–	–	81.3	–	< -4	< -4	< -4
C[C@H]1O[C@@H]([C@@H]2CCC[N+]2(C)C)C[S@+]1[O-]	0	< 5	< 5	< 5	< 5	0	–	–	–	–	–	–	> 100	> 100	> 100	77.6	> 100	–	–	–
C[C@H]1O[C@@H]([C@@H]2CCCN2C)C[S@@+]1[O-]	–	–	–	–	–	–	–	–	–	–	–	–	> 100	> 100	> 100	> 100	> 100	–	–	–
C[C@@H]1O[C@H]([C@H]2CCCN2C)C[S@@+]1[O-]	–	–	–	–	–	–	–	–	–	–	–	–	> 100	> 100	> 100	> 100	> 100	–	–	–
